Results as given in ChEMBL document CHEMBL1287725, “N-(8-(3-ethynylphenoxy)octyl-1-deoxynojirimycin suppresses growth and migration of human lung cancer cells” (Bioorg Med Chem Lett, 2010).
Active and inactive are the calls of the source. The calls are words filed in the database; no cut-off is given here.

How the values were obtained:
[1] = system: A549; test: Effect on surface oligosaccharide expression in human A549 cells assessed as inhibition of binding of L-PHA-[…] to cell surface at 50 uM after 24 hrs by flow cytometry; type: functional, cell-based
[2] = system: A549; test: Antiproliferative activity against human A549 cells after 72 hrs by MTT assay; type: functional, cell-based; details: A549, 72 h
In short: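 A549 cells (2.5 x 10^3/well) in F12K with 10% FBS, seeded overnight, then exposed to a range of doses for 72 h. MTT was added to a final 0.5 mg/ml for 3 h. Formazan was dissolved in DMSO and absorbance read. Triplicates, three experiments; IC50 given as mean of three experiments.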

[3] = system: A549; test: Cell cycle arrest in human A549 cells assessed as accumulation at G1 phase at 50 uM after 24 hrs using propidium iodide staining by flow cytometry relative to control; type: functional
In short: (§1)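 A549 cells were seeded overnight in F12K/10% FBS, then treated 24 h. They were harvested with trypsin-EDTA, fixed in 70% ethanol at −20 °C for at least 2 h, and treated with RNase A 200 µg/ml at 25 °C for 30 min. Staining was with propidium iodide 50 µg/ml for 30 min at 4 °C. 10,000 nuclei per sample were scored by flow cytometry for G1, S and G2/M percentages. Triplicate, repeated three times.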

[4] = system: A549; test: Cell cycle arrest in human A549 cells assessed as accumulation at G2/M phase at 50 uM after 24 hrs using propidium iodide staining by flow cytometry relative to control; type: functional; in short: as §1
[5] = system: A549; test: Cell cycle arrest in human A549 cells assessed as accumulation at S phase at 50 uM after 24 hrs using propidium iodide staining by flow cytometry relative to control; type: functional; in short: as §1
[6] = system: A549; test: Induction of apoptosis in human A549 cells at 50 uM after 24 to 72 hrs using annexin V and propidium iodide staining by flow cytometry; type: functional, cell-based
In short: (§2)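 A549 cells were seeded and, the next day, treated in complete medium at 0, 50 or 100 µM for 24, 48 and 72 h. Cells were collected and washed twice with DPBS, then stained with an annexin V-FITC/propidium iodide kit. Annexin V-positive cells were quantified by flow cytometry. Triplicate, repeated three times.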

[7] = system: A549; test: Induction of apoptosis in human A549 cells at 100 uM after 24 to 72 hrs using annexin V and propidium iodide staining by flow cytometry; type: functional, cell-based; in short: as §2
[8] = system: A549; test: Induction of apoptosis in human A549 cells assessed as increased mitochondrial membrane depolarization at 100 uM after 48 hrs using JC-1 dye by flow cytometry; type: functional, cell-based
In short: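 After 48 h exposure, A549 cells were harvested and stained with JC-1. The red-to-green fluorescence shift (green/red ratio) was measured by flow cytometry as mitochondrial depolarisation. Mean ± SD, n=3.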

[9] = system: A549; test: Inhibition of human A549 cell migration at 100 uM after 24 hrs by wound-healing assay; type: functional, cell-based
In short: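 Confluent A549 monolayers (3 x 10^4 cells seeded overnight, F12K/10% FBS) were scratched with a 200 µl pipette tip and washed. They were incubated at 37 °C in 10% FBS F12K with or without compound, and migration into the wound was photographed at 0 and 24 h.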

[10] = system: A549; test: Inhibition of human A549 cell migration assessed as prevention of actin stress fibre formation at 100 uM after 24 hrs by TRITC-phalloidin staining; type: functional, cell-based
In short: (§3)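 A549 cells on glass coverslips were seeded overnight, then exposed 24 h. They were fixed with 4% paraformaldehyde, permeabilised with 0.1% Triton X-100, blocked with 1% BSA, and stained 60 min with TRITC-phalloidin for F-actin. Stress fibres were examined by confocal microscopy (100x oil). Repeated three times.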

[11] = system: A549; test: Inhibition of human A549 cell migration assessed as disruption of actin assembly at 100 uM after 24 hrs by TRITC-phalloidin staining; type: functional, cell-based; in short: as §3
[12] = system: A549; test: Cell cycle arrest in human A549 cells assessed as accumulation at G1 phase at 100 uM after 24 hrs using propidium iodide staining by flow cytometry relative to control; type: functional; in short: as §1
[13] = system: A549; test: Cell cycle arrest in human A549 cells assessed as accumulation at G2/M phase at 100 uM after 24 hrs using propidium iodide staining by flow cytometry relative to control; type: functional; in short: as §1
[14] = system: A549; test: Cell cycle arrest in human A549 cells assessed as accumulation at S phase at 100 uM after 24 hrs using propidium iodide staining by flow cytometry relative to control; type: functional; in short: as §1

| IC50 [2] | Structure (SMILES) | inhibition [1] | Activity [3] | Activity [4] | Activity [5] | Activity [6] | Activity [7] | Activity [8] | inhibition [9] | inhibition [10] | inhibition [11] | Activity [12] | Activity [13] | Activity [14] |
| --- | --- | --- | --- | --- | --- | --- | --- | --- | --- | --- | --- | --- | --- | --- |
| 51.2 µM | C#Cc1cccc(OCCCCCCCCN2C[C@H](O)[C@@H](O)[C@H](O)[C@H]2CO)c1 | Active | 77.69% | 9.97% | 13.93% | Active | Active | Active | Active | Active | Active | 89.1% | 5.44% | 4.85% |
| > 1000 µM | OC[C@H]1NC[C@H](O)[C@@H](O)[C@@H]1O [DUVOGLUSTAT] | Active |  |  |  |  |  |  | inactive |  |  |  |  |  |
| > 1000 µM | C#Cc1cccc(OC)c1 |  |  |  |  |  |  |  | inactive |  |  |  |  |  |
